The text below walks through data of ChEMBL document CHEMBL4251567 (Eur J Med Chem, 2018).

For one test, the target named is Histone deacetylase. Briefly: Inhibition of HDAC in human HeLa-S3 cell lysates preincubated for 15 mins followed by HDAC-Glo substrate addition measured after 35 mins by fluorimetric method. The test is classed as protein assay.
In test [1] the target is Histone deacetylase (Homo sapiens) (UniProt Q13547+O15379+Q9UBN7+Q92769+Q9UQL6+Q8WUI4+Q9BY41+Q96DB2+P56524+Q9UKV0+Q969S8). Briefly: Inhibition of HDAC in human HeLa-S3 cell lysates assessed as residual activity at 1.25 x 10^-5 M preincubated for 15 mins followed by HDAC-Glo substrate addition measured after 35 mins by […] relative to control. It is filed as protein assay.

In test [2] the target is Histone deacetylase 1 (Homo sapiens) (UniProt Q13547). Briefly: Inhibition of HDAC1 in human HeLa-S3 cell lysates assessed as remaining activity at 1.6 x 10^-4 M preincubated for 15 mins followed by HDAC-Glo substrate addition measured after 30 to 40 mins by […] relative to control. In a few lines:
(§1)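 HDAC1 was captured from HeLa-S3 lysate (100 μg/mL) onto wells precoated with anti-HDAC1 antibody (10 μg/mL, carbonate buffer pH 9.4) and milk-blocked, 1 h at 4 °C, then washed. Inhibitor in DMSO was added in HDAC-Glo buffer for 15 min at room temperature. HDAC-Glo reagent was added and luminescence read after 30-40 min. Concentrations are final. No-antibody background subtracted; % of DMSO control.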

Test [3] has the same target. Description: Inhibition of HDAC1 in human HeLa-S3 cell lysates assessed as remaining activity at 8 x 10^-5 M preincubated for 15 mins followed by HDAC-Glo substrate addition measured after 30 to 40 mins by […] relative to control.
The target is the same in test [4]. Description: Inhibition of HDAC1 in human HeLa-S3 cell lysates assessed as remaining activity at 4 x 10^-5 M preincubated for 15 mins followed by HDAC-Glo substrate addition measured after 30 to 40 mins by […] relative to control. The essentials:
as §1

Test [5] has the same target. Description: Inhibition of HDAC1 in human HeLa-S3 cell lysates assessed as remaining activity at 2 x 10^-5 M preincubated for 15 mins followed by HDAC-Glo substrate addition measured after 30 to 40 mins by […] relative to control. In a few lines:
as §1

For test [6] the target is unchanged. Briefly: Inhibition of HDAC1 in human HeLa-S3 cell lysates assessed as remaining activity at 1 x 10^-5 M preincubated for 15 mins followed by HDAC-Glo substrate addition measured after 30 to 40 mins by fluorimetric method relative to control. In a few lines:
as §1

In test [7] the target is Histone deacetylase 2 (Homo sapiens) (UniProt Q92769). Description: Inhibition of HDAC2 in human HeLa-S3 cell lysates assessed as remaining activity at 1.6 x 10^-4 M preincubated for 15 mins followed by HDAC-Glo substrate addition measured after 30 to 40 mins by […] relative to control. The essentials: (§2)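 Same antibody-capture format as the other class I isoforms. HeLa-S3 lysate added at 100 μg/mL for HDAC1 and HDAC2, 1 h at 4 °C, then washed. Inhibitor in DMSO preincubated 15 min at RT; HDAC-Glo reagent added and luminescence read after 30-40 min. Concentrations are final. Signal corrected against a well without antibody; activity expressed as % of DMSO control.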
Chain of Histone deacetylase 2 (Homo sapiens) (Q92769 whole entry, canonical isoform): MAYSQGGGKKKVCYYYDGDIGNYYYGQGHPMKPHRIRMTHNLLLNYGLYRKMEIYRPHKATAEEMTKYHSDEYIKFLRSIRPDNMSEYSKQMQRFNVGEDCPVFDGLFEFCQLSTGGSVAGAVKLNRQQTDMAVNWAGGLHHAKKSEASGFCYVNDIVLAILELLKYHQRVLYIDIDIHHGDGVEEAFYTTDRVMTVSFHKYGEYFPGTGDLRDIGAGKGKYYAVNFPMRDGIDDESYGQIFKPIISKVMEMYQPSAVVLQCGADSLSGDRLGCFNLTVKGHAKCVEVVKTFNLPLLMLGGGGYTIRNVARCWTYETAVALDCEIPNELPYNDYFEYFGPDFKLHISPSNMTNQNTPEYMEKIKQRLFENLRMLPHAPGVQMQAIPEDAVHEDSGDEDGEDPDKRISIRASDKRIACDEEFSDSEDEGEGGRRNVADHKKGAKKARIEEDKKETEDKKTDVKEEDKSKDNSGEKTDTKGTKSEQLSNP

The target is the same in test [8]. Briefly: Inhibition of HDAC2 in human HeLa-S3 cell lysates assessed as remaining activity at 8 x 10^-5 M preincubated for 15 mins followed by HDAC-Glo substrate addition measured after 30 to 40 mins by […] relative to control. In a few lines:
as §2

The target is the same in test [9]. Briefly: Inhibition of HDAC2 in human HeLa-S3 cell lysates assessed as remaining activity at 4 x 10^-5 M preincubated for 15 mins followed by HDAC-Glo substrate addition measured after 30 to 40 mins by […] relative to control. In a few lines:
as §2

For test [10] the target is unchanged. Briefly: Inhibition of HDAC2 in human HeLa-S3 cell lysates assessed as remaining activity at 2 x 10^-5 M preincubated for 15 mins followed by HDAC-Glo substrate addition measured after 30 to 40 mins by fluorimetric method relative to control. The essentials: as §2
In test [11] the target is Histone deacetylase 3 (Homo sapiens) (UniProt O15379). Description: Inhibition of HDAC3 in human HeLa-S3 cell lysates assessed as remaining activity at 1.6 x 10^-4 M preincubated for 15 mins followed by HDAC-Glo substrate addition measured after 30 to 40 mins by […] relative to control. In a few lines: (§3)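 Antibody-capture (ELISA-type) assay: HDAC antibody coated in carbonate/bicarbonate buffer pH 9.4, wells blocked with 5% milk in TBST. HeLa-S3 lysate added at 1 mg/mL for HDAC3, 1 h at 4 °C, then washed. Inhibitor in DMSO preincubated 15 min at RT in HDAC-Glo buffer. HDAC-Glo reagent added, luminescence read after 30-40 min. Concentrations are final. Background = no-antibody well; activity given as % of DMSO control.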
Chain of Histone deacetylase 3 (Homo sapiens) (O15379 whole entry): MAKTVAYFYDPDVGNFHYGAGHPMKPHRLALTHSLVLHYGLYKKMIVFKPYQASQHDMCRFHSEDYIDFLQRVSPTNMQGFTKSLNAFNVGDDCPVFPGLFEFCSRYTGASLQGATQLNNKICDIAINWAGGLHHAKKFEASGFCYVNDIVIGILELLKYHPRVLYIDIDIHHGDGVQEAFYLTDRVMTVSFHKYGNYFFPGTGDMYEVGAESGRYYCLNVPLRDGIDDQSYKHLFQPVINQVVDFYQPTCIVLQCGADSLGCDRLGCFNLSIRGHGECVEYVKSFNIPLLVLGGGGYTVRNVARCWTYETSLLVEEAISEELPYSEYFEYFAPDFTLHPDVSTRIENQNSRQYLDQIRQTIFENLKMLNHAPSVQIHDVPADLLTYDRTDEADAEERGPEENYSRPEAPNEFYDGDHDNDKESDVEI

Test [12] shares this target. Briefly: Inhibition of HDAC3 in human HeLa-S3 cell lysates assessed as remaining activity at 8 x 10^-5 M preincubated for 15 mins followed by HDAC-Glo substrate addition measured after 30 to 40 mins by […] relative to control. In a few lines: as §3
Test [13] shares this target. Briefly: Inhibition of HDAC3 in human HeLa-S3 cell lysates assessed as remaining activity at 4 x 10^-5 M preincubated for 15 mins followed by HDAC-Glo substrate addition measured after 30 to 40 mins by […] relative to control. In a few lines:
as §3

Test [14] has the same target. Description: Inhibition of HDAC3 in human HeLa-S3 cell lysates assessed as remaining activity at 2 x 10^-5 M preincubated for 15 mins followed by HDAC-Glo substrate addition measured after 30 to 40 mins by […] relative to control. In a few lines:
as §3

For test [15] the target is unchanged. Description: Inhibition of HDAC3 in human HeLa-S3 cell lysates assessed as remaining activity at 1 x 10^-5 M preincubated for 15 mins followed by HDAC-Glo substrate addition measured after 30 to 40 mins by […] relative to control. The essentials: as §3
Test [16] concerns U-937. Description: Cytotoxicity against human U937 cells assessed as decrease in cell viability after 44 hrs by MTT assay. As to conditions: Homo sapiens, U-937, 44 h. It is filed as functional, cell-based. (In general: Formazan colour is commonly taken as a measure of viable cells.)
Test [17] deals with U-937. Description: Cytotoxicity against human U937 cells assessed as cell viability at 6.4 x 10^-5 M after 44 hrs by MTT assay relative to control. It is filed as functional. As to conditions: U-937, 44 h, read-out: Activity.
In test [18] the test system is U-937. Description: Cytotoxicity against human U937 cells assessed as cell viability at 3.2 x 10^-5 M after 44 hrs by MTT assay relative to control. The test is classed as functional. As to conditions: U-937, 44 h, read-out: Activity.
The subject of test [19] is U-937. Briefly: Cytotoxicity against human U937 cells assessed as cell viability at 1.6 x 10^-5 M after 44 hrs by MTT assay relative to control. It is filed as functional. As to conditions: U-937, 44 h, read-out: Activity.
Another test concerns Jurkat. Briefly: Cytotoxicity against human Jurkat cells assessed as cell viability at 1 uM after 44 hrs by MTT assay relative to control. The test is classed as functional. As to conditions: read-out: Activity.

Structures are written as SMILES. pEC50: −log10 of the molar value.

Chain of Histone deacetylase 1 (Homo sapiens) (Q13547 whole entry): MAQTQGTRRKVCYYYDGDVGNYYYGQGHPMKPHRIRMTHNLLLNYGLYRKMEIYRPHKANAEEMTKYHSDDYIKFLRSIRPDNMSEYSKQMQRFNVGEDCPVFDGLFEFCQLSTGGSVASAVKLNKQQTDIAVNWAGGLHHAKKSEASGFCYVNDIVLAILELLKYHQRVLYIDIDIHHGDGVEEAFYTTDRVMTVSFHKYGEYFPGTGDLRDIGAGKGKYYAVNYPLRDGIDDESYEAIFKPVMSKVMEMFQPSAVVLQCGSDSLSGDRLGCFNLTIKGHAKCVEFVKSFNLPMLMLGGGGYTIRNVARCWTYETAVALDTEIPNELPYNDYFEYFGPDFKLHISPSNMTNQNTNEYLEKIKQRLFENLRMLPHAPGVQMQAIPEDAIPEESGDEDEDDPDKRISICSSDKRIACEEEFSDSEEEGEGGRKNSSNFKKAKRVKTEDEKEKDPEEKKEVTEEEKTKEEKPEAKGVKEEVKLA

One may read the IC50 as the concentration at which inhibition is half-maximal. Read a high IC50 as weaker potency. A word on the pEC50: it is the EC50 on a negative log10 scale, so that one unit is a factor of ten. `O=C(CCC(CCCC(=O)Nc1ccccc1)Cc1ccccc1)NO` (racemic) returned a 50% inhibitory concentration (IC50) against Histone deacetylase of 62 µM. Further, the Activity in test [1] came to 88%; in [2], 16%; in [3], 27%; in test [4], 44%; in [5], 58%; in test [6], 75%. The Activity in [7] came out at 20%; in [8] it was 27%; in test [9], 47%; in [10], 60%; in [11], 19%; in test [12] it was 33%. Moreover, the Activity in test [13] was 55%; in test [14], 63%; in [15] it was 87%. Also, the pEC50 with U-937 [16] is 4.55. Besides, the viability at 64 µM in the test on U-937 [17] was 26%. For the same compound, the viability at 32 µM in the test on U-937 [18] turned out to be 49%. Further, the viability at 16 µM in the test with U-937 [19] was found to be 69%. For the same compound, the viability at 1 µM in the test on Jurkat worked out at 89%.

`CCCCCCC(CCCC(=O)Nc1ccccc1)CCC(=O)NO` (configuration not stated) displayed a half-maximal inhibitory concentration (IC50) against Histone deacetylase of 60 µM. The Activity in test [1] worked out at 87%; in test [2] it was 13%; in [3] it was 26%; in test [4], 46%; in test [5] it was 67%; in test [6], 83%. Also, the Activity is 16% in [7]; 31% in test [8]; 46% in [9]; 73% in [10]; 5% in [11]; 25% in [12]. The values for the Activity in test [13], in test [14] and in [15] were 42%, 56% and 88%, respectively. For the same compound, the pEC50 in the test on U-937 [16] was 4.80. Besides, the viability at 64 µM with U-937 [17] worked out at 24%. Besides, the viability at 32 µM with U-937 [18] was found to be 28%. For the same compound, the viability at 16 µM in the test on U-937 [19] was 37%. For the same compound, the viability at 1 µM with Jurkat is 69%.

As to `CCC(CCCC(=O)Nc1ccccc1)CCC(=O)NO` (configuration not stated), the IC50 against Histone deacetylase worked out at 14 µM.

As for `O=C(CC[C@H](CCCC(=O)Nc1ccccc1)Cc1ccccc1)NO`, the Activity in test [2] is 17%; in [3], 32%; in [4] it was 50%; in [5] it was 68%; in test [6] it was 84%; in test [7] it was 22%. The Activity in test [8] turned out to be 37%; in test [9], 56%; in test [10], 74%; in test [11], 15%; in test [12], 33%; in test [13], 48%. Also, the Activity in test [14] is 67%; in test [15] it was 76%.
